Experimental data published in article PMC5656813 (Arthritis & Rheumatology (Hoboken, N.j.), 2017).

Tests used:
[1] = cited from earlier work
[2] = system: RA patients with an inadequate response to MTX; test: Study 1; format: in vivo, human
Procedure, shortened: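 Randomized, double-blind, placebo-controlled trial at one site, 36 RA patients. Patients had MTX for ≥6 months and a stable 7.5–25 mg/week dose for ≥4 weeks, continued throughout. Oral capsules for 4 weeks: 200 mg once daily or 100 mg twice daily. ACR20/50/70 responses, DAS28-CRP and ACR core components (pain VAS, HAQ DI) scored as change from baseline. Intent-to-treat population.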

healthy volunteers = settings: cited from earlier work
[3] = system: VCAM‐1, ICAM‐1, MMP‐3, haptoglobin, IL‐18, YKL‐40; test: Study 2, PD marker proteins in plasma; format: in vivo, human; settings: 75, 150, or 300 mg, after 4 weeks
Procedure, shortened: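 Plasma taken at baseline and week 4 from all study 2 participants. Dosed once daily for 4 weeks. YKL-40 measured by ELISA; VCAM-1, ICAM-1, MMP-3, haptoglobin and IL-18 quantified by a second technology at a service laboratory. Each patient normalized to own baseline, expressed as percent change. Mean ± SEM; Kruskal-Wallis test with Dunn's post hoc test.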

RA patients [4] = test: Studies 1 and 2, laboratory safety, hematology, vital signs, EKG; format: in vivo, human
Procedure, shortened: (§1)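 Both double-blind, placebo-controlled trials in RA patients on stable MTX. Oral capsules daily for 4 weeks, with 7–10-day follow-up: 200 mg once daily or 100 mg twice daily (study 1); 30, 75, 150 or 300 mg once daily (study 2). At every visit: AEs, vital signs, hematology, serum biochemistry, coagulation and urinalysis. EKG at baseline and follow-up, plus week 4 in study 1. Safety population, descriptive treatment-emergent AE summaries.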

RA patients [5] = test: Study 1, treatment‐emergent adverse events; format: in vivo, human; settings: for treatment-related TEAE: Abdominal discomfort / treatment-related TEAE: Abdominal pain, upper / treatment-related TEAE: Aspartate aminotransferase increased / treatment-related TEAE: Blood amylase increased / treatment-related TEAE: Blood and lymphatic system disorders / treatment-related TEAE: Blood triglycerides increased / treatment-related TEAE: Cystitis, noninfectious / treatment-related TEAE: Duodenogastric reflux / treatment-related TEAE: Ear and labyrinth disorders / treatment-related TEAE: Gastrointestinal disorders / treatment-related TEAE: Gastrointestinal pain / treatment-related TEAE: General disorders and administration site reactions / treatment-related TEAE: Gingival bleeding / treatment-related TEAE: Infections and infestations / treatment-related TEAE: Laboratory findings / treatment-related TEAE: Lipase increased / treatment-related TEAE: Musculoskeletal and connective tissue disorders / treatment-related TEAE: Nervous system disorders / treatment-related TEAE: Renal and urinary disorders: study 1
Procedure, shortened: as §1

O=C(Nc1nc2cccc(-c3ccc(CN4CCS(=O)(=O)CC4)cc3)n2n1)C1CC1 [Filgotinib]
PK half‐life [1]: ~7 h
ACR20 responders at week 4 ([2]; 100 mg twice daily, study 1): 11 (91.7) no. (%)
ACR50 responders at week 4 ([2]; 100 mg twice daily, study 1): 4 (33.3) no. (%)
DAS28‐CRP, mean change from baseline at week 4 ([2]; 100 mg twice daily, study 1): −2.81
HAQ DI score, mean change from baseline at week 4 ([2]; 100 mg twice daily, study 1): −0.52
Patient's assessment of pain, mean change from baseline at week 4 ([2]; 100 mg twice daily, study 1): −29.8 0–10‐cm VAS
Patient's global assessment of disease activity, mean change from baseline at week 4 ([2]; 100 mg twice daily, study 1): −25.8 0–10‐cm VAS
Physician's global assessment of disease activity, mean change from baseline at week 4 ([2]; 100 mg twice daily, study 1): −35.0 0–10‐cm VAS
Remission rate (DAS28‐CRP <2.6) at week 4 ([2]; 100 mg twice daily, study 1): 3 (25.0) no. (%)
SJC66, mean change from baseline at week 4 ([2]; 100 mg twice daily, study 1): −15.4
Serum CRP, mean change from baseline at week 4 ([2]; 100 mg twice daily, study 1): -13.84 mg/L
TJC68, mean change from baseline at week 4 ([2]; 100 mg twice daily, study 1): −36.3
time to normalization of serum CRP level ([2]; 200 mg once daily and 100 mg twice daily, study 1): ≤ 1 week
ACR20 responders at week 4 ([2]; 200 mg once daily, study 1): 9 (75.0) no. (%)
ACR50 responders at week 4 ([2]; 200 mg once daily, study 1): 2 (16.7) no. (%)
DAS28‐CRP, mean change from baseline at week 4 ([2]; 200 mg once daily, study 1): −2.23
HAQ DI score, mean change from baseline at week 4 ([2]; 200 mg once daily, study 1): −0.57
Patient's assessment of pain, mean change from baseline at week 4 ([2]; 200 mg once daily, study 1): −24.3 0–10‐cm VAS
Patient's global assessment of disease activity, mean change from baseline at week 4 ([2]; 200 mg once daily, study 1): −23.8 0–10‐cm VAS
Physician's global assessment of disease activity, mean change from baseline at week 4 ([2]; 200 mg once daily, study 1): −26.7 0–10‐cm VAS
Remission rate (DAS28‐CRP <2.6) at week 4 ([2]; 200 mg once daily, study 1): 2 (16.7) no. (%)
SJC66, mean change from baseline at week 4 ([2]; 200 mg once daily, study 1): −12.8
Serum CRP, mean change from baseline at week 4 ([2]; 200 mg once daily, study 1): -35.05 mg/L
TJC68, mean change from baseline at week 4 ([2]; 200 mg once daily, study 1): −23.1
patients achieving an ACR20 response ([2]; study 1, all filgotinib‐treated patients, end of 4 weeks): > 83%
inhibition of JAK pathways in PD assays (healthy volunteers; healthy volunteers, daily doses of ≥100 mg): Significant inhibition of JAK‐1 pathways but not JAK‐2
tolerability and safety in healthy volunteers (healthy volunteers; up to 10 days, doses up to 450 mg once daily): well tolerated and safe
effect on levels of circulating PD markers [3]: dose‐dependent effect
Creatinine, mean change, day 28 (RA patients [4]; 30 mg once daily): 1.47 µmol/L
HDL cholesterol, mean change, day 28 (RA patients [4]; 30 mg once daily): 0.03 mmol/L
Hemoglobin, mean change, day 28 (RA patients [4]; 30 mg once daily): −0.3 gm/liter
LDL cholesterol, mean change, day 28 (RA patients [4]; 30 mg once daily): 0.25 mmol/L
Neutrophils, mean change, day 28 (RA patients [4]; 30 mg once daily): -6.5e+08 L⁻¹
Platelets, mean change, day 28 (RA patients [4]; 30 mg once daily): -1.8e+10 L⁻¹
Creatinine, mean change, day 28 (RA patients [4]; 75 mg once daily): 5.18 µmol/L
HDL cholesterol, mean change, day 28 (RA patients [4]; 75 mg once daily): 0.11 mmol/L
Hemoglobin, mean change, day 28 (RA patients [4]; 75 mg once daily): 2.0 gm/liter
LDL cholesterol, mean change, day 28 (RA patients [4]; 75 mg once daily): 0.14 mmol/L
Neutrophils, mean change, day 28 (RA patients [4]; 75 mg once daily): -7.4e+08 L⁻¹
Platelets, mean change, day 28 (RA patients [4]; 75 mg once daily): -3.5e+10 L⁻¹
Creatinine, mean change, day 28 (RA patients [4]; 100 mg twice daily): -6.98 µmol/L
HDL cholesterol, mean change, day 28 (RA patients [4]; 100 mg twice daily): 0.20 mmol/L
Hemoglobin, mean change, day 28 (RA patients [4]; 100 mg twice daily): 3.0 gm/liter
LDL cholesterol, mean change, day 28 (RA patients [4]; 100 mg twice daily): 0.07 mmol/L
Neutrophils, mean change, day 28 (RA patients [4]; 100 mg twice daily): -1.45e+09 L⁻¹
Platelets, mean change, day 28 (RA patients [4]; 100 mg twice daily): -3.5e+10 L⁻¹
Creatinine, mean change, day 28 (RA patients [4]; 150 mg once daily): 4.50 µmol/L
HDL cholesterol, mean change, day 28 (RA patients [4]; 150 mg once daily): 0.07 mmol/L
Hemoglobin, mean change, day 28 (RA patients [4]; 150 mg once daily): −1.0 gm/liter
LDL cholesterol, mean change, day 28 (RA patients [4]; 150 mg once daily): 0.01 mmol/L
Neutrophils, mean change, day 28 (RA patients [4]; 150 mg once daily): -1.37e+09 L⁻¹
Platelets, mean change, day 28 (RA patients [4]; 150 mg once daily): -3.2e+10 L⁻¹
increase in HDL at week 4 versus baseline (RA patients [4]; 200 mg): ~15%
Creatinine, mean change, day 28 (RA patients [4]; 200 mg once daily): 5.47 µmol/L
HDL cholesterol, mean change, day 28 (RA patients [4]; 200 mg once daily): 0.16 mmol/L
Hemoglobin, mean change, day 28 (RA patients [4]; 200 mg once daily): 7.8 gm/liter
LDL cholesterol, mean change, day 28 (RA patients [4]; 200 mg once daily): -0.25 mmol/L
Neutrophils, mean change, day 28 (RA patients [4]; 200 mg once daily): -1.21e+09 L⁻¹
Platelets, mean change, day 28 (RA patients [4]; 200 mg once daily): -3.3e+10 L⁻¹
increase in HDL at week 4 versus baseline (RA patients [4]; 300 mg): > 30%
Creatinine, mean change, day 28 (RA patients [4]; 300 mg once daily): 6.90 µmol/L
HDL cholesterol, mean change, day 28 (RA patients [4]; 300 mg once daily): 0.48 mmol/L
Hemoglobin, mean change, day 28 (RA patients [4]; 300 mg once daily): 4.4 gm/liter
LDL cholesterol, mean change, day 28 (RA patients [4]; 300 mg once daily): 0.37 mmol/L
Neutrophils, mean change, day 28 (RA patients [4]; 300 mg once daily): -1.13e+09 L⁻¹
Platelets, mean change, day 28 (RA patients [4]; 300 mg once daily): -5.8e+10 L⁻¹
decrease in neutrophils from baseline (RA patients [4]; doses of ≥75 mg): 14–24%
lymphocytes and lymphocyte subpopulations (RA patients [4]; during filgotinib treatment): unaffected
liver function tests (transaminases) (RA patients [4]; in vivo): lack of changes
neutropenia (RA patients [4]; in vivo): no neutropenia
reticulocytes (RA patients [4]; in vivo): absence of effects
vital signs values and EKG parameters (RA patients [4]; in vivo): No clinically relevant trends or changes
treatment-related TEAE: Abdominal discomfort (RA patients [5]; 100 mg twice daily): 1 (8.3) number (%) of patients
treatment-related TEAE: Abdominal pain, upper (RA patients [5]; 100 mg twice daily): 0 number (%) of patients
treatment-related TEAE: Aspartate aminotransferase increased (RA patients [5]; 100 mg twice daily): 0 number (%) of patients
treatment-related TEAE: Blood amylase increased (RA patients [5]; 100 mg twice daily): 0 number (%) of patients
treatment-related TEAE: Blood and lymphatic system disorders (RA patients [5]; 100 mg twice daily): 0 number (%) of patients
treatment-related TEAE: Blood triglycerides increased (RA patients [5]; 100 mg twice daily): 0 number (%) of patients
treatment-related TEAE: Cystitis, noninfectious (RA patients [5]; 100 mg twice daily): 0 number (%) of patients
treatment-related TEAE: Duodenogastric reflux (RA patients [5]; 100 mg twice daily): 0 number (%) of patients
treatment-related TEAE: Ear and labyrinth disorders (RA patients [5]; 100 mg twice daily): 0 number (%) of patients
treatment-related TEAE: Gastrointestinal disorders (RA patients [5]; 100 mg twice daily): 2 (16.7) number (%) of patients
treatment-related TEAE: Gastrointestinal pain (RA patients [5]; 100 mg twice daily): 0 number (%) of patients
treatment-related TEAE: General disorders and administration site reactions (RA patients [5]; 100 mg twice daily): 0 number (%) of patients
treatment-related TEAE: Gingival bleeding (RA patients [5]; 100 mg twice daily): 0 number (%) of patients
treatment-related TEAE: Infections and infestations (RA patients [5]; 100 mg twice daily): 0 number (%) of patients
treatment-related TEAE: Laboratory findings (RA patients [5]; 100 mg twice daily): 1 (8.3) number (%) of patients
treatment-related TEAE: Lipase increased (RA patients [5]; 100 mg twice daily): 1 (8.3) number (%) of patients
treatment-related TEAE: Musculoskeletal and connective tissue disorders (RA patients [5]; 100 mg twice daily): 0 number (%) of patients
treatment-related TEAE: Nervous system disorders (RA patients [5]; 100 mg twice daily): 1 (8.3) number (%) of patients
treatment-related TEAE: Renal and urinary disorders (RA patients [5]; 100 mg twice daily): 0 number (%) of patients
treatment-related TEAE: Abdominal discomfort (RA patients [5]; 200 mg once daily): 0 number (%) of patients
treatment-related TEAE: Abdominal pain, upper (RA patients [5]; 200 mg once daily): 1 (8.3) number (%) of patients
treatment-related TEAE: Aspartate aminotransferase increased (RA patients [5]; 200 mg once daily): 0 number (%) of patients
treatment-related TEAE: Blood amylase increased (RA patients [5]; 200 mg once daily): 0 number (%) of patients
treatment-related TEAE: Blood and lymphatic system disorders (RA patients [5]; 200 mg once daily): 0 number (%) of patients
treatment-related TEAE: Blood triglycerides increased (RA patients [5]; 200 mg once daily): 0 number (%) of patients
treatment-related TEAE: Cystitis, noninfectious (RA patients [5]; 200 mg once daily): 0 number (%) of patients
treatment-related TEAE: Duodenogastric reflux (RA patients [5]; 200 mg once daily): 0 number (%) of patients
treatment-related TEAE: Ear and labyrinth disorders (RA patients [5]; 200 mg once daily): 0 number (%) of patients
treatment-related TEAE: Gastrointestinal disorders (RA patients [5]; 200 mg once daily): 2 (16.7) number (%) of patients
treatment-related TEAE: Gastrointestinal pain (RA patients [5]; 200 mg once daily): 0 number (%) of patients
treatment-related TEAE: General disorders and administration site reactions (RA patients [5]; 200 mg once daily): 0 number (%) of patients
treatment-related TEAE: Gingival bleeding (RA patients [5]; 200 mg once daily): 0 number (%) of patients
treatment-related TEAE: Infections and infestations (RA patients [5]; 200 mg once daily): 0 number (%) of patients
treatment-related TEAE: Laboratory findings (RA patients [5]; 200 mg once daily): 0 number (%) of patients
treatment-related TEAE: Lipase increased (RA patients [5]; 200 mg once daily): 0 number (%) of patients
treatment-related TEAE: Musculoskeletal and connective tissue disorders (RA patients [5]; 200 mg once daily): 0 number (%) of patients
treatment-related TEAE: Nervous system disorders (RA patients [5]; 200 mg once daily): 1 (8.3) number (%) of patients
treatment-related TEAE: Renal and urinary disorders (RA patients [5]; 200 mg once daily): 0 number (%) of patients
overall tolerability (RA patients [5]; studies 1 and 2): generally well tolerated
